Consider 10 molecules from ChEMBL document CHEMBL1136172, “Pyrrolo[2,3-h]quinolinones: synthesis and photochemotherapic activity” (Bioorg Med Chem Lett, 2003).

For one experiment, the system named is HT-1080. In words: Inhibition of cell growth after irradiation at UVA dose of 6.5 J/cmE-2 in HT1080 human fibrosarcoma cell line. The experiment is classed as functional, cell-based. Particulars: HT-1080, light or radiation study. The method in brief: (§1)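 HT-1080 cells from exponential culture seeded at 5×10⁴ cells/mL in DMEM with 10% FBS and penicillin/streptomycin, and allowed to adhere 18 h. Drug was dissolved in DMSO, diluted in HBSS pH 7.2 and incubated 30 min at 37 °C, 5% CO2. Cells were irradiated with lamps emitting mainly at 365 nm, then given medium for 72 h. Read-out was MTT versus untreated controls, with IC50 by linear regression from three experiments.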
Broadly, the IC50 is the midpoint of a concentration-inhibition curve. Low values mean higher potency, high ones lower potency. In turn, `O=c1ccc2ccc3occc3c2o1` [ANGELICIN] returned an IC50 of 2.5 µM.
Same read-out and setting: as for `COc1c2ccoc2cc2oc(=O)ccc12` [BERGAPTEN], the figure is 0.9 µM; as for `Cc1cc2c(n1Cc1ccccc1)CCc1cc(S(=O)(=O)c3ccccc3)c(O)nc1-2`, 1.8 µM.
The molecule `Cc1cc2c(n1-c1ccccc1)CCc1cc(C#N)c(O)nc1-2` yielded an IC50 of 11.1 µM.
In turn, `COc1c2occc2cc2ccc(=O)oc12` [METHOXSALEN] returned an IC50 of 1.5 µM.
Molecule `Cc1cc2c(n1Cc1ccccc1)CCc1cc(C(=O)c3ccccc3)c(O)nc1-2` had an IC50 of 1.9 µM. The IC50 values of the last two molecules are within 1.5-fold of each other.
`Cc1cc2c(n1C)CCc1cc(C(=O)c3ccccc3)c(O)nc1-2` registered an IC50 of more than 20 µM.
`Cc1cc2c(n1-c1ccccc1)CCc1cc(S(=O)(=O)c3ccccc3)c(O)nc1-2` registered an IC50 of 0.4 µM.
The same measure, in the same setting: to `Cc1cc2c(n1C)CCc1cc(S(=O)(=O)c3ccccc3)c(O)nc1-2` belongs 16.4 µM; to `Cc1cc2c(n1-c1ccccc1)CCc1cc(C(=O)c3ccccc3)c(O)nc1-2`, 1.7 µM.

Another experiment deals with HT-1080. In words: Inhibition of cell growth after irradiation at UVA dose of 2.6 J/cmE-2 in HT1080 human fibrosarcoma cell line. The settings on record: HT-1080, light or radiation study. It is filed as functional, cell-based. The method in brief:
as §1
In turn, `O=c1ccc2ccc3occc3c2o1` [ANGELICIN] showed an IC50 of 15.7 µM.
Take `COc1c2ccoc2cc2oc(=O)ccc12` [BERGAPTEN]: the IC50 is 8.5 µM. Compared with the last molecule, the IC50 is about 1.8-fold lower.
As to `Cc1cc2c(n1Cc1ccccc1)CCc1cc(S(=O)(=O)c3ccccc3)c(O)nc1-2`, the IC50 was more than 20 µM.
With `Cc1cc2c(n1-c1ccccc1)CCc1cc(C#N)c(O)nc1-2`, the 50% inhibitory concentration (IC50) is more than 20 µM.
On the same count and under the same terms, as for `COc1c2occc2cc2ccc(=O)oc12` [METHOXSALEN], the figure is 7.8 µM.
For the molecule `Cc1cc2c(n1Cc1ccccc1)CCc1cc(C(=O)c3ccccc3)c(O)nc1-2`, the half-inhibitory concentration (IC50) worked out at 14.7 µM.
The molecule `Cc1cc2c(n1C)CCc1cc(C(=O)c3ccccc3)c(O)nc1-2` showed an IC50 of more than 20 µM.
On the same count and under the same terms, as for `Cc1cc2c(n1-c1ccccc1)CCc1cc(S(=O)(=O)c3ccccc3)c(O)nc1-2`, the figure is 3.6 µM.
`Cc1cc2c(n1C)CCc1cc(S(=O)(=O)c3ccccc3)c(O)nc1-2` displayed an IC50 of more than 20 µM.
`Cc1cc2c(n1-c1ccccc1)CCc1cc(C(=O)c3ccccc3)c(O)nc1-2` came in with an IC50 of 6.6 µM. This counts as single-digit micromolar.

The subject of the next experiment is HT-1080. In words: Inhibition of cell growth after irradiation at UVA dose of 3.2 J/cmE-2 in HT1080 human fibrosarcoma cell line. The experiment is classed as functional, cell-based. The settings on record: HT-1080, light or radiation study. The method in brief:
as §1
As to `O=c1ccc2ccc3occc3c2o1` [ANGELICIN], the IC50 amounted to 2.6 µM. In other words, the single-digit micromolar range.
In turn, `COc1c2ccoc2cc2oc(=O)ccc12` [BERGAPTEN] gave an IC50 of 1.8 µM.
Take `Cc1cc2c(n1Cc1ccccc1)CCc1cc(S(=O)(=O)c3ccccc3)c(O)nc1-2`: half-maximal inhibition (IC50) required 15.1 µM.
`Cc1cc2c(n1-c1ccccc1)CCc1cc(C#N)c(O)nc1-2` had an IC50 of 13.1 µM.
The same measure, in the same setting: as for `COc1c2occc2cc2ccc(=O)oc12` [METHOXSALEN], the figure is 2.1 µM; as for `Cc1cc2c(n1Cc1ccccc1)CCc1cc(C(=O)c3ccccc3)c(O)nc1-2`, 9 µM; as for `Cc1cc2c(n1C)CCc1cc(C(=O)c3ccccc3)c(O)nc1-2`, more than 20 µM.
On the same count and under the same terms, as for `Cc1cc2c(n1-c1ccccc1)CCc1cc(S(=O)(=O)c3ccccc3)c(O)nc1-2`, the figure is 2.3 µM.
Turning to `Cc1cc2c(n1C)CCc1cc(S(=O)(=O)c3ccccc3)c(O)nc1-2`, the IC50 was more than 20 µM.
The same measure, in the same setting: to `Cc1cc2c(n1-c1ccccc1)CCc1cc(C(=O)c3ccccc3)c(O)nc1-2` belongs 4.6 µM.
